Laboratory results reported in ChEMBL document CHEMBL4257540, “Structure-based virtual screening and ADME/T-based prediction analysis for the discovery of novel antifungal CYP51 inhibitors” (Medchemcomm, 2018).
≈ marks a conversion by molar mass, not a printed value.

Columns and labels:
[1] = target: T1, Lanosterol 14-alpha demethylase (Candida albicans (strain SC5314 / ATCC MYA-2876) (Yeast), UniProt P10613); assay: Inhibition of CYP51 in Candida albicans SC5314 assessed as lanosterol content at 8 ug/ml after 16 hrs by GC/MS analysis (reference value: 3.9%); set-up: scale not given: the % may be the effect or the level left; conditions: candida albicans sc5314, 16 h
[2] = target: T1, Lanosterol 14-alpha demethylase; assay: Inhibition of CYP51 in Candida albicans SC5314 assessed as obtusifoliol content at 8 ug/ml after 16 hrs by GC/MS analysis relative to control; set-up: scale not given: the % may be the effect or the level left; conditions: candida albicans sc5314, 16 h
[3] = target: T1, Lanosterol 14-alpha demethylase; assay: Inhibition of CYP51 in Candida albicans SC5314 assessed as unidentified sterol content at 8 ug/ml after 16 hrs by GC/MS analysis (reference value: 5.8%); set-up: scale not given: the % may be the effect or the level left; conditions: candida albicans sc5314, 16 h
Nakaseomyces glabratus = assay: Antifungal activity against Candida glabrata ATCC 0001 by broth microdilution method; type: functional
Summary of the method: (§1)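 MIC per NCCLS broth microdilution. Fungi incubated at 35 °C and growth checked daily. Fluconazole served as positive control.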

Pichia kudriavzevii = assay: Antifungal activity against Candida krusei ATCC 6258 by broth microdilution method; type: functional; summary of the method: as §1
Aspergillus fumigatus = assay: Antifungal activity against Aspergillus fumigatus KM8001 by broth microdilution method; type: functional; summary of the method: as §1
[4] = target: T1, Lanosterol 14-alpha demethylase; assay: Inhibition of CYP51 in Candida albicans SC5314 assessed as eburicol content at 8 ug/ml after 16 hrs by GC/MS analysis relative to control; set-up: scale not given: the % may be the effect or the level left; conditions: candida albicans sc5314, 16 h
Candida albicans [5] = assay: Antifungal activity against Candida albicans ATCC 10231 by broth microdilution method; type: functional
Summary of the method: (§2)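 Broth microdilution MIC per NCCLS guidelines; strains from a Chinese medical fungus preservation centre and Shenyang Pharmaceutical University. Cultures kept at 35 °C with daily growth observation.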

Candida albicans [6] = assay: Antifungal activity against fluconazole-resistant Candida albicans 100 by broth microdilution method; type: functional; summary of the method: as §2
[7] = target: T1, Lanosterol 14-alpha demethylase; assay: Inhibition of CYP51 in Candida albicans SC5314 assessed as ergosterol content at 8 ug/ml after 16 hrs by GC/MS analysis (reference value: 90.3%); set-up: scale not given: the % may be the effect or the level left; conditions: candida albicans sc5314, 16 h
Candida albicans [8] = assay: Antifungal activity against fluconazole-resistant Candida albicans 103 by broth microdilution method; type: functional; summary of the method: as §2
Candida tropicalis = assay: Antifungal activity against Candida tropicalis ATCC 1369 by broth microdilution method; type: functional; summary of the method: as §1

T1 sequence (P10613 whole entry): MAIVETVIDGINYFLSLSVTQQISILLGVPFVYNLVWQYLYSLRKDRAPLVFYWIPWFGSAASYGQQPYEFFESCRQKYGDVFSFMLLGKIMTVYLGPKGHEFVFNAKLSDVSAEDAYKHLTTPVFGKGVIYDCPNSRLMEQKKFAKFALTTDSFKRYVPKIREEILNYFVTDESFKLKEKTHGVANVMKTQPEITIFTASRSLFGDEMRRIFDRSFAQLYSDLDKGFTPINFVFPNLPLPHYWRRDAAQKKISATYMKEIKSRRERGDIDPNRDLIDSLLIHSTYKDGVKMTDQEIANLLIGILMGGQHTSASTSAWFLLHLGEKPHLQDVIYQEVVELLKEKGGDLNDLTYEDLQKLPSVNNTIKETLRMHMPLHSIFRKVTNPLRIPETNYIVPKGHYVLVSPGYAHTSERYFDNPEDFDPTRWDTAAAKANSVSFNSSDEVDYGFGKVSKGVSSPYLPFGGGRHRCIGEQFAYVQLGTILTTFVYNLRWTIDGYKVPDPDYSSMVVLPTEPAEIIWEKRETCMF

SMILES: Nc1c(/C=N/NC(=O)c2ccncc2)ccc2c1C(=O)c1ccccc1C2=O
- Activity [1]: 20.3%
- Activity [2]: 7.4%
- Activity [3]: 4.3%
- MIC (Nakaseomyces glabratus): 8 µg/mL (≈ 21.6 µM)
- MIC (Pichia kudriavzevii): 4 µg/mL (≈ 10.8 µM)
- MIC (Aspergillus fumigatus): 16 µg/mL (≈ 43.2 µM)
- Activity [4]: 63.4%
- MIC (Candida albicans [5]): 8 µg/mL (≈ 21.6 µM)
- MIC (Candida albicans [6]): 8 µg/mL (≈ 21.6 µM)
- Activity [7]: 4.6%
- MIC (Candida albicans [8]): 16 µg/mL (≈ 43.2 µM)
- MIC (Candida tropicalis): 2 µg/mL (≈ 5.4 µM)

SMILES: OC(Cn1cncn1)(Cn1cncn1)c1ccc(F)cc1F [FLUCONAZOLE]
- Activity [1]: 19.9%
- Activity [2]: 6.3%
- Activity [3]: 4.1%
- MIC (Nakaseomyces glabratus): 2 µg/mL (≈ 6.53 µM)
- MIC (Pichia kudriavzevii): 2 µg/mL (≈ 6.53 µM)
- MIC (Aspergillus fumigatus): 32 µg/mL (≈ 104 µM)
- Activity [4]: 67.2%
- MIC (Candida albicans [5]): 4 µg/mL (≈ 13.1 µM)
- MIC (Candida albicans [6]): > 64 µg/mL
- Activity [7]: 2.5%
- MIC (Candida albicans [8]): > 64 µg/mL
- MIC (Candida tropicalis): 2 µg/mL (≈ 6.53 µM)

SMILES: COc1cccc(NC(=S)N(CCN(C)C)[C@@H](C)c2ccncc2)c1
- Activity [1]: 22.4%
- Activity [2]: 7.1%
- Activity [3]: 5.7%
- MIC (Nakaseomyces glabratus): 2 µg/mL (≈ 5.58 µM)
- MIC (Pichia kudriavzevii): 4 µg/mL (≈ 11.2 µM)
- MIC (Aspergillus fumigatus): 8 µg/mL (≈ 22.3 µM)
- Activity [4]: 59%
- MIC (Candida albicans [5]): 4 µg/mL (≈ 11.2 µM)
- MIC (Candida albicans [6]): 8 µg/mL (≈ 22.3 µM)
- Activity [7]: 5.8%
- MIC (Candida albicans [8]): 4 µg/mL (≈ 11.2 µM)
- MIC (Candida tropicalis): 4 µg/mL (≈ 11.2 µM)

SMILES: O=C(NCCc1ccncc1)c1cnc2c(F)cccc2c1O
- Activity [1]: 23.1%
- Activity [2]: 8.2%
- Activity [3]: 4.9%
- MIC (Nakaseomyces glabratus): 4 µg/mL (≈ 12.8 µM)
- MIC (Pichia kudriavzevii): 8 µg/mL (≈ 25.7 µM)
- MIC (Aspergillus fumigatus): 16 µg/mL (≈ 51.4 µM)
- Activity [4]: 54.7%
- MIC (Candida albicans [5]): 8 µg/mL (≈ 25.7 µM)
- MIC (Candida albicans [6]): 8 µg/mL (≈ 25.7 µM)
- Activity [7]: 9.1%
- MIC (Candida albicans [8]): 16 µg/mL (≈ 51.4 µM)
- MIC (Candida tropicalis): 16 µg/mL (≈ 51.4 µM)
